Reference: publication PMC3273716 (European Journal of Medicinal Chemistry, 2011)
Where two headings read alike, the source gives them in different places.

System: P. carinii
Test: ATP bioassay, anti-Pneumocystis activity
Type: cell-based, Pneumocystis carinii
Details: for IC50: Pneumocystis carinii
In short: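 Rat-lung P. carinii (male CD rats, methylprednisolone-immunosuppressed), cryopreserved, thawed, held at 5 × 10^7 nuclei/ml in RPMI-1640 + 20% calf serum, 37 °C, 5% CO2. Screen at 100 µg/ml; titrated if ATP fell ≥50%. Luciferin-luciferase ATP at 6, 24, 48, 72 h. Triplicate wells, 3 assays, 2 batches. Ampicillin 10 µg/ml and pentamidine 1 µg/ml controls. IC50: linear regression, % ATP decrease vs log concentration.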

[1] = 72 h, read-out: IC50 (µg/ml) ± SD for P. carinii

| SMILES | IC50 [1] | IC50 (read-out: Activity ranking) | IC50 (72 h) | Activity ranking (ranking based on IC50 in µg/ml) |
| --- | --- | --- | --- | --- |
| CN(CCOc1ccc(C(=N)N)cc1)CCOc1ccc(C(=N)N)cc1.Cl.Cl [compound 1, 1,5-Bis(4-amidinophenoxy)-N-methyl-3-azapentane trihydrochloride] | 0.82 ± 0.44 µg/mL | 0.1 to 0.99 µg/mL |  |  |
| COc1cc(C(=N)N)ccc1OCCN(C)CCOc1ccc(C(=N)N)cc1OC.Cl.Cl [compound 2, 1,5-Bis(4-amidino-2-methoxyphenoxy)-N-methyl-3-azapentane] | 2.1 ± 1.24 µg/mL | 1 to 9.99 µg/mL |  |  |
| Cl.Cl.N=C(N)c1ccc(NCCOCCNc2ccc(C(=N)N)cc2)cc1 [compound 5] | 0.47 ± 0.09 µg/mL | 0.1 to 0.99 µg/mL |  |  |
| Cl.Cl.N=C(N)c1ccc(OCCOCCOc2ccc(C(=N)N)cc2)cc1 [compound 6] | 0.96 ± 0.32 µg/mL | 0.1 to 0.99 µg/mL |  |  |
| COc1cc(C(=N)N)ccc1OCCOCCOc1ccc(C(=N)N)cc1OC.Cl.Cl [compound 7, 1,5-Bis(4-amidino-2-methoxyphenoxy)-3-oxapentane dihydrochloride] | 2 ± 1.65 µg/mL | 1 to 9.99 µg/mL |  |  |
| COc1cc(C(=N)N)cc(OC)c1OCCOCCOc1c(OC)cc(C(=N)N)cc1OC.Cl.Cl [compound 8, 1,5-Bis(4-amidino-2,6-dimethoxyphenoxy)-3-oxapentane dihydrochloride] | 7.66 ± 1.67 µg/mL | 1 to 9.99 µg/mL |  |  |
| COc1cc(C(=N)N)cc(OC)c1OCCCCCOc1c(OC)cc(C(=N)N)cc1OC.Cl.Cl [compound 9, 1,5-Bis(4-amidino-2,6-dimethoxyphenoxy)pentane dihydrochloride] | 1.68 ± 0.37 µg/mL | 1 to 9.99 µg/mL |  |  |
| COc1cc(C(=N)N)ccc1OCCN(CCOc1ccc(C(=N)N)cc1OC)S(=O)(=O)c1ccccc1.Cl.Cl [compound 12, N,N-Bis[2(4-amidino-2-methoxyphenoxy)ethyl]benzenesulfonamide dihydrochloride] | 1.8 ± 0.76 µg/mL | 1 to 9.99 µg/mL |  |  |
| COc1cc(C(=N)N)cc(OC)c1OCCN(CCOc1c(OC)cc(C(=N)N)cc1OC)S(=O)(=O)c1ccccc1.Cl.Cl [compound 13, N,N-Bis[2(4-amidino-2,6-dimethoxyphenoxy)ethyl]-benzenesulfonamide] | 3.13 ± 0.99 µg/mL | 1 to 9.99 µg/mL |  |  |
| COc1cc(C(=N)N)ccc1OCCN(CCOc1ccc(C(=N)N)cc1OC)S(=O)(=O)c1ccc(NC(C)=O)cc1.Cl.Cl [compound 15, N,N-Bis[2(4-amidino-2-methoxyphenoxy)ethyl]-4-acetamidobenzenesulfonamide] | 2.59 ± 0.83 µg/mL | 1 to 9.99 µg/mL |  |  |
| COc1cc(C(=N)N)cc(OC)c1OCCN(CCOc1c(OC)cc(C(=N)N)cc1OC)S(=O)(=O)c1ccc(N)cc1.Cl.Cl [compound 16] | 3.24 ± 0.88 µg/mL | 1 to 9.99 µg/mL |  |  |
| Cl.Cl.N=C(N)c1ccc(C(=O)NCCCCNC(=O)c2ccc(C(=N)N)cc2)cc1 [compound 18, N,N’-Butane-1,4-diylbis(4-amidinobenzamide) dihydrochloride] | 1.85 ± 0.01 µg/mL | 1 to 9.99 µg/mL |  |  |
| N=C(N)c1ccc(OCCCCCOc2ccc(C(=N)N)cc2)cc1 [pentamidine, reference compound] | 0.3 µg/mL |  | 500 nM |  |

Continued, in another order:

| IC50 [1] | IC50 (read-out: Activity ranking) | IC50 (72 h) | SMILES | Activity ranking (ranking based on IC50 in µg/ml) |
| --- | --- | --- | --- | --- |
| 45.2 ± 16.9 µg/mL | 10 to 49.9 µg/mL |  | COc1cc(C(=N)N)cc(OC)c1OCCN(C)CCOc1c(OC)cc(C(=N)N)cc1OC.Cl.Cl [compound 3, 1,5-Bis(4-amidino-2,6-dimethoxyphenoxy)-N-methyl-3-azapentane trihydrochloride] |  |
| 1.02 ± 0.51 µg/mL | 1 to 9.99 µg/mL |  | CN(CCCCCN(C)c1ccc(C(=N)N)cc1)c1ccc(C(=N)N)cc1.Cl.Cl [compound 4] |  |
| 0.52 ± 0.04 µg/mL | 0.1 to 0.99 µg/mL |  | Cl.Cl.N=C(N)c1ccc(OCCSCCOc2ccc(C(=N)N)cc2)cc1 [compound 10, 1,5-Bis(4-amidinophenoxy)-3-thiapentane dihydrochloride] |  |
| 0.81 ± 0.12 µg/mL | 0.1 to 0.99 µg/mL |  | Cl.Cl.N=C(N)c1ccc(OCCN(CCOc2ccc(C(=N)N)cc2)S(=O)(=O)c2ccccc2)cc1 [compound 11, N,N-Bis[2(4-amidinophenoxy)ethyl]benzenesulfonamide dihydrochloride] | marked |
| 1.53 ± 0.9 µg/mL | 1 to 9.99 µg/mL |  | Cl.Cl.N=C(N)c1ccc(C(=O)NCCCNC(=O)c2ccc(C(=N)N)cc2)cc1 [compound 17, N,N’-Propane-1,3-diylbis(4-amidinobenzamide) dihydrochloride] |  |
| 7.4 ± 0.22 µg/mL | 1 to 9.99 µg/mL |  | Cl.Cl.N=C(N)c1ccc(C(=O)NCCCCCNC(=O)c2ccc(C(=N)N)cc2)cc1 [compound 19, N,N’-Pentane-1,5-diylbis(4-amidinobenzamide) dihydrochloride] |  |
| 4.9 ± 1.2 µg/mL | 1 to 9.99 µg/mL |  | Cl.Cl.N=C(N)c1ccc(C(=O)NCCCCCCNC(=O)c2ccc(C(=N)N)cc2)cc1 [compound 20, N,N’-Hexane-1,6-diylbis(4-amidinobenzamide) dihydrochloride] |  |
